The values below come from ChEMBL document CHEMBL4049426, “Identification of the Clinical Candidate (R)-(1-(4-Fluorophenyl)-6-((1-methyl-1H-pyrazol-4-yl)sulfonyl)-4,4a,5,6,7,8-hexahydro-1H-pyrazolo[3,4-g]isoquinolin-4a-yl)(4-(trifluoromethyl)pyridin-2-yl)methanone (CORT125134): A Selective Glucocorticoid Receptor (GR) Antagonist” (J Med Chem, 2017).

Structures are written as SMILES. Activity calls are given as the source filed them. No cut-off for these calls is given here.

A short description of data set [1]: AUC in monkey plasma at 20 mg/kg, po measured up to 24 hrs by LC/MS analysis. It is filed as ADME, organism-based, Macaca mulatta. Also noted: dose 20 mg/kg, time < 24 hr, route oral. The conditions noted are these: rhesus monkey. A digest of the protocol: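 Monkey i.v./p.o. study: oral 20mg/kg in 10% DMSO, 0.1% Tween 80, 0.5% hydroxypropylmethylcellulose in water; i.v. dose 1mg/kg.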

Data set [2] can be described thus: (§1) Antagonist activity at monkey glucocorticoid receptor in primary hepatocytes assessed as dexamethasone-induced tyrosine amino transferase activity preincubated for 30 mins followed by dexamethasone addition measured after 20 hrs. The format is cell-based, Macaca mulatta.
The species named for data set [3] is Macaca mulatta. The description is as §1. The format is cell-based.
Data set [4] concerns the target T1, Glucocorticoid receptor (Rattus norvegicus) (UniProt P06536).
T1 sequence (whole entry): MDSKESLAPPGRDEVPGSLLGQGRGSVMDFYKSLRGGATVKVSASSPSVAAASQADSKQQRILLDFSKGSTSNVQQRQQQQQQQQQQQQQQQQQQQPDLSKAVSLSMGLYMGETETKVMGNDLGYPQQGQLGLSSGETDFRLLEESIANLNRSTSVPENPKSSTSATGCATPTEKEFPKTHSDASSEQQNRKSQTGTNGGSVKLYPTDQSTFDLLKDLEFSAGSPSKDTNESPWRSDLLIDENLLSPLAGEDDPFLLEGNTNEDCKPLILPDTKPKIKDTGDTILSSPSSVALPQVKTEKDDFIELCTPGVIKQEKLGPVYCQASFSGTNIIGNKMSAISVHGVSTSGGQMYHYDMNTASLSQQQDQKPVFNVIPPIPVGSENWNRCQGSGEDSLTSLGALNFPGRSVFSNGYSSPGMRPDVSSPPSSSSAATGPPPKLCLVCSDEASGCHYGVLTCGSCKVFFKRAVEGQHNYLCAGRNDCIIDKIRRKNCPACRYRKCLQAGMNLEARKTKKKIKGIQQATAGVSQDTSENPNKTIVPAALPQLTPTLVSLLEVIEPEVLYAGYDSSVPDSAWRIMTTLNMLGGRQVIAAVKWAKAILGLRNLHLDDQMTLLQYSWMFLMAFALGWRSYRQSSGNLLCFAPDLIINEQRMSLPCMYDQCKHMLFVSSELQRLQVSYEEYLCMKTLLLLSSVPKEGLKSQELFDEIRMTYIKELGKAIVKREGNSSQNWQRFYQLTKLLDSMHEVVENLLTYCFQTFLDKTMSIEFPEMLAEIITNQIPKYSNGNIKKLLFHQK
As to the kind of experiment: Partial agonist activity at rat glucocorticoid receptor in primary hepatocytes assessed as induction of tyrosine amino transferase activity at 10 uM measured after 20 hrs. It is filed as cell-based.

Data set [5] has as its system Rattus norvegicus. As to the kind of experiment: In vivo antagonist activity at glucocorticoid receptor in Sprague-Dawley rat assessed as reduction in cortisone-induced plasma glucose levels at 30 mg/kg, po bid via gavage for 6 days pretreated for 12 hrs followed by cortisone 21-acetate treatment measured 24 hrs after last cortisone 21-acetate treatment. The format is functional, organism-based. A digest of the protocol:
(§2)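 Male Sprague Dawley rats (200-250g), 3-day vehicle baseline, groups of eight. Compound as suspension in DMSO:Tween 80:0.5% HPMC 10:0.1:89.9, oral gavage twice daily for 6 days; cortisone 21-acetate 30mg/kg s.c. daily in 1% methylcellulose. Tail-vein blood 24 h after last cortisone (12 h after last compound); glucose by clinical reagent, insulin by ultrasensitive rat ELISA.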

Data set [6] deals with Rattus norvegicus. As to the kind of experiment: In vivo antagonist activity at glucocorticoid receptor in Sprague-Dawley rat cortisone model of exogenous Cushing's syndrome assessed as inhibition of plasma insulin levels at 30 mg/kg, po bid via gavage for 6 days pretreated for 12 hrs followed by cortisone 21-acetate treatment measured 24 hrs after last cortisone 21-acetate treatment. The format is functional, organism-based. A digest of the protocol:
as §2

A short description of data set [7]: Protein binding in rat plasma. The format is ADME, cell-free. The conditions noted are these: read-out: PPB (converted).
The target of data set [8] is T2, Cytochrome P450 2C8 (Homo sapiens, UniProt P10632).
T2 sequence (P10632 whole entry): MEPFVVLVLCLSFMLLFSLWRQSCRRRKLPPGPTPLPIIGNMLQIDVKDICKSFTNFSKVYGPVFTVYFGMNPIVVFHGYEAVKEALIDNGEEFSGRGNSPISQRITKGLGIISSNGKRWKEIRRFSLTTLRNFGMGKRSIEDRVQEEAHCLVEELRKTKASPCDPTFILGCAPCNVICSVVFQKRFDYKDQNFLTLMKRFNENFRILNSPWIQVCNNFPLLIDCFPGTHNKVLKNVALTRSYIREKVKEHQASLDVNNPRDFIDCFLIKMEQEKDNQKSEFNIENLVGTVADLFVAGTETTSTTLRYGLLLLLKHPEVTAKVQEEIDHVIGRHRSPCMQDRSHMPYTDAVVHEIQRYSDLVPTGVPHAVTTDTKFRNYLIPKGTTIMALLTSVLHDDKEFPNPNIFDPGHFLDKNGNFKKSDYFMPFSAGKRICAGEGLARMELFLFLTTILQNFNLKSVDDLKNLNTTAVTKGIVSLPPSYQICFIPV
As to the kind of experiment: Inhibition of CYP2C8 (unknown origin).

Data set [9] concerns the target Cytochrome P450 2D6 (Homo sapiens, UniProt P10635). In words: Inhibition of CYP2D6 (unknown origin). The format is ADME.
For data set [10], the target named is T3, Cytochrome P450 1A2 (Homo sapiens, UniProt P05177).
T3 sequence (P05177 whole entry): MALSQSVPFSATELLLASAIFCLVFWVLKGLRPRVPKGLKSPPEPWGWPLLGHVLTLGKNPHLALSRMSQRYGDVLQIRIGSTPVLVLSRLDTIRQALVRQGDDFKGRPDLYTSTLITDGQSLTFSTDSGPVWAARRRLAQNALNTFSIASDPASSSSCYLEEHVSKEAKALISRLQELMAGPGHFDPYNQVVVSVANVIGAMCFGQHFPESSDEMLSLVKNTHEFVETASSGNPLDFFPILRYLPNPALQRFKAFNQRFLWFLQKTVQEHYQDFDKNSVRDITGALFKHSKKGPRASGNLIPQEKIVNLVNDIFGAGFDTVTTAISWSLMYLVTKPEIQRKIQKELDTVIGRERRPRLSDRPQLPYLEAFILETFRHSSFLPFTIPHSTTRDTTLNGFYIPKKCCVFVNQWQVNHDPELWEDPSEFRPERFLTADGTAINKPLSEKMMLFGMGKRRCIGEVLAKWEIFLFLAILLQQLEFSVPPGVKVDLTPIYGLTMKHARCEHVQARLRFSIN
As to the kind of experiment: Time-dependent inhibition of CYP1A2 (unknown origin). It is filed as ADME.

Data set [11] has as its target Cytochrome P450 2C9 (Homo sapiens, UniProt P11712). In words: Time-dependent inhibition of CYP2C9 (unknown origin). It is filed as ADME.
Data set [12] deals with Cytochrome P450 3A4 (Homo sapiens, UniProt P08684). As to the kind of experiment: Time-dependent inhibition of CYP3A4 (unknown origin). It is filed as ADME.
Cytochrome P450 3A4, sequence (P08684 whole entry): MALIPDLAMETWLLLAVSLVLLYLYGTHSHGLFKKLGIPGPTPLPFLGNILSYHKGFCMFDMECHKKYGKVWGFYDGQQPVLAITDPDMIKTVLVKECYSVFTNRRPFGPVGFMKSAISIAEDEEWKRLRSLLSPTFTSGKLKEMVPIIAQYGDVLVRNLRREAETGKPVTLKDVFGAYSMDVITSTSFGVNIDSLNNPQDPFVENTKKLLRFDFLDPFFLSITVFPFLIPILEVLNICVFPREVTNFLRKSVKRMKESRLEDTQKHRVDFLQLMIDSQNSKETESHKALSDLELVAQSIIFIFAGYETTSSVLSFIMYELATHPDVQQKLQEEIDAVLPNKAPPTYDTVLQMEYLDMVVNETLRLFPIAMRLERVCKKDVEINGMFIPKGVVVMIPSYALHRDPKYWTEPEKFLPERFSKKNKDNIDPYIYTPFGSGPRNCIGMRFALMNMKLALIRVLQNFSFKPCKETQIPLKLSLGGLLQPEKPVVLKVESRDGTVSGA
For data set [13], the target named is Cytochrome P450 3A5 (Homo sapiens, UniProt P20815). In words: Time-dependent inhibition of CYP3A5 (unknown origin). It is filed as ADME.
Cytochrome P450 3A5, sequence (P20815 whole entry): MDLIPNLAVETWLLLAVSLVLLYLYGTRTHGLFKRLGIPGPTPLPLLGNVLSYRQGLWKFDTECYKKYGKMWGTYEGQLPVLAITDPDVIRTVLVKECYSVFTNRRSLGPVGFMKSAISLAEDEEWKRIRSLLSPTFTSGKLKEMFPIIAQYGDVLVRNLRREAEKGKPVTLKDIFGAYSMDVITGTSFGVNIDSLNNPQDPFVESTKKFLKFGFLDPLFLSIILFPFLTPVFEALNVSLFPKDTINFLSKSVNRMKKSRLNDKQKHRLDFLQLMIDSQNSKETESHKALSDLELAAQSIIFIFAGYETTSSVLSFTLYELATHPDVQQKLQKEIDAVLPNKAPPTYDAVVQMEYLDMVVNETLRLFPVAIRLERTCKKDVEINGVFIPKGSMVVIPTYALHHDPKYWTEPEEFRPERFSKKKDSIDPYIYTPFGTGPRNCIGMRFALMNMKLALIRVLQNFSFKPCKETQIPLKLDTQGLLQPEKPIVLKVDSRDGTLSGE

Cytochrome P450 2D6, sequence (P10635 whole entry): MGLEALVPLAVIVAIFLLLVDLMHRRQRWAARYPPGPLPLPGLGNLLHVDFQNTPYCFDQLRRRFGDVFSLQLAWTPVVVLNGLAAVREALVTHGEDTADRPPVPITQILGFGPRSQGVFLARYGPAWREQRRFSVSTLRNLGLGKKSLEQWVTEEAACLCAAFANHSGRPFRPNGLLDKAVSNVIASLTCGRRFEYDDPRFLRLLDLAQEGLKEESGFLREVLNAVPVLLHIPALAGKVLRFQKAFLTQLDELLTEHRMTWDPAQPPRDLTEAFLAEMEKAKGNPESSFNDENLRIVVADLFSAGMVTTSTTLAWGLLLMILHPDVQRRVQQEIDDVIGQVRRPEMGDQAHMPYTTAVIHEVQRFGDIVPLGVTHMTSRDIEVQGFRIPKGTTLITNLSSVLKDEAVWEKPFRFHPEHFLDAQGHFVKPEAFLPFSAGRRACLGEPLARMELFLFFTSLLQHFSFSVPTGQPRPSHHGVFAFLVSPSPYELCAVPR
Cytochrome P450 2C9, sequence (P11712 whole entry): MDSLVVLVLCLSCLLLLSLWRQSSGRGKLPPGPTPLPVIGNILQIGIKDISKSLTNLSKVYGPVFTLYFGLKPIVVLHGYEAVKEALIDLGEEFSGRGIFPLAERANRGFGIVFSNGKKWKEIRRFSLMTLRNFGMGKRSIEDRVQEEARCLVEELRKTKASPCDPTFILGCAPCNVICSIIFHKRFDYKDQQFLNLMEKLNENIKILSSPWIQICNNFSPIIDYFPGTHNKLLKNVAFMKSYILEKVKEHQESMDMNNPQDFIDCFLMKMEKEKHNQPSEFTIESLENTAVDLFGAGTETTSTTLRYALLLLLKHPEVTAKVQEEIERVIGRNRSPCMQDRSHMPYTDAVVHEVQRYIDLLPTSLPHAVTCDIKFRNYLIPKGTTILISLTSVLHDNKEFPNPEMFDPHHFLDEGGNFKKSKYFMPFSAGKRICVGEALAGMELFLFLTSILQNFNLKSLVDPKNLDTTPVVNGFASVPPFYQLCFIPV

A word on the AUC: it is concentration integrated over time. For orientation: Ki means the dissociation constant of the complex between target and ligand, obtained from inhibition or displacement. By IC50 is commonly meant the midpoint of a concentration-inhibition curve. With `Cn1cc(S(=O)(=O)N2CCC3=Cc4c(cnn4-c4ccc(F)cc4)C[C@]3(C(=O)c3cc(C(F)(F)F)ccn3)C2)cn1` [RELACORILANT], the AUC at 24 h in [1] turned out to be 11700 ng·h/mL. Besides, the Ki in [2] stood at 210 nM. The Imax in [3] was found to be 99%. The result in data set [4] was Active. Also, the inhibition entry in [5] and in data set [6] was “Active” in each case. The fraction unbound in [7] is 0.003. The IC50 in data set [8] was determined as 210 nM; in data set [9], 9000 nM. The TDI entry in data set [10], in [11], in data set [12] and in data set [13] was “Not Active” each time.
